Measurements published in ChEMBL document CHEMBL4706762, “Massively Parallel Optimization of the Linker Domain in Small Molecule Dimers Targeting a Toxic r(CUG) Repeat Expansion” (ACS Med Chem Lett, 2021).
Blank lines part the entries; values can stand above or below the compound they belong to. Activity calls are given as the source filed them. No cut-off for these calls is given here.

What was measured:
r(CUG) repeat expansion [1] = experiment: Binding affinity to r(CUG)exp RNA repeat in DM1-patient derived myotubes assessed as improvement in MBNL1 exon 5 splicing defect at 1 uM measured after 48 hrs by RT-qPCR analysis relative to control; settings: Homo sapiens, Myotube
Summary of the method: (§1)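 DM1 patient-derived myotubes (1300 r(CUG) repeats) treated 48 h, then MBNL1 exon 5 splicing rescue measured. Single-dose screens at 5 μM or 1 μM, where 1 μM was used if 5 μM altered morphology, n = 3. Dose–response also run, n = 6. SD shown; one-way ANOVA.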

[2] = Cytotoxicity against DM1-patient derived myotubes assessed as change in cellular morphology at 1 uM measured after 48 hrs; settings: human, myotube
Summary of the method: (§2)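 Cell morphology of DM1 patient-derived myotubes inspected during 48 h splicing treatment at 5 μM; agents altering morphology were re-tested at 1 μM.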

[3] = Cytotoxicity against DM1-patient derived myotubes assessed as change in cellular morphology at 5 uM measured after 48 hrs; settings: human, myotube; summary of the method: as §2
[4] = Drug localization in nucleus of DM1-patient derived myotubes at 5 uM measured after 24 hrs by live-cell fluorescence microscopy; format: ADME, subcellular; settings: human, myotube
Summary of the method: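 DM1 patient myotubes bearing 1300 r(CUG) repeats given 5 μM agent; subcellular localization followed via intrinsic fluorescence of the H RNA-binding modules.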

Myotube [5] = experiment: Effect on alternative splicing of MAP4K4 exon 22a in DM1-patient derived myotubes at 0.04 to 1 uM measured after 48 hrs by RT-qPCR analysis; format: functional; settings: Homo sapiens, dose 0.04-1 µM
r(CUG) repeat expansion [6] = experiment: Binding affinity to SCUBE2 r(CUG)7 RNA repeat in DM1 patient-derived myotubes at 1 uM measured after 48 hrs by RT-qPCR analysis; settings: Homo sapiens, Myotube
Summary of the method: (§3)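 Transcript levels, either DMPK or r(CUG) repeat-containing mRNAs, quantified by RT-qPCR in treated DM1 myotubes; n = 6, one-way ANOVA.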

Myotube [7] = experiment: Effect on DMPK transcription in wild type human myotubes at 0.04 to 1 uM measured after 48 hrs by RT-qPCR analysis; format: functional; settings: dose 0.04-1 µM
Myotube [8] = experiment: Effect on MBNL1 exon 5 splicing in wild type human myotubes at 0.04 to 1 uM measured after 48 hrs by RT-qPCR analysis; format: functional; settings: dose 0.04-1 µM
r(CUG) repeat expansion [9] = experiment: Binding affinity to CASK r(CUG)16 RNA repeat in DM1 patient-derived myotubes at 1 uM measured after 48 hrs by RT-qPCR analysis; settings: Homo sapiens, Myotube; summary of the method: as §3
r(CUG) repeat expansion [10] = experiment: Binding affinity to LRP8 r(CUG)11 RNA repeat repeat in DM1 patient-derived myotubes at 1 uM measured after 48 hrs by RT-qPCR analysis; settings: Homo sapiens, Myotube; summary of the method: as §3
r(CUG) repeat expansion [11] = experiment: Binding affinity to r(CUG)exp RNA repeat in DM1-patient derived myotubes assessed as improvement in MBNL1 exon 5 splicing defect at 0.04 to 1 uM measured after 48 hrs by RT-qPCR analysis relative to control; format: tissue-based; settings: Homo sapiens, Myotube, dose 0.04-1 µM
Summary of the method: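 Dose–response for MBNL1 exon 5 splicing rescue in DM1 patient myotubes (1300 r(CUG) repeats) after 48 h treatment; n = 6, SD, one-way ANOVA.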

[12] = Reduction in DMPK transcription in DM1-patient derived myotubes at 0.04 to 1 uM measured after 48 hrs by RT-qPCR analysis; format: functional, Homo sapiens, Myotube; parameters: scale not given: the % may be the effect or the level left; settings: dose 0.04-1 µM; summary of the method: as §3
r(CUG) repeat expansion [13] = experiment: Binding affinity to r(CUG)12 RNA repeat (unknown origin) measured after 10 mins by fluorescence assay; format: nucleic-acid assay
Nucleic Acid = experiment: Binding affinity to r(CG)8 RNA repeat (unknown origin) measured after 10 mins by fluorescence assay; format: nucleic-acid assay
r(CUG) repeat expansion [14] = experiment: Binding affinity to MAP3K4 r(CUG)11 RNA repeat in DM1 patient-derived myotubes at 1 uM measured after 48 hrs by RT-qPCR analysis; format: tissue-based; settings: Homo sapiens, Myotube; summary of the method: as §3
r(CUG) repeat expansion [15] = experiment: Binding affinity to wild-type DMPK r(CUG)20 RNA repeat in DM1 patient-derived myotubes at 1 uM measured after 48 hrs by RT-qPCR analysis; settings: Homo sapiens, Myotube; summary of the method: as §3
r(CUG) repeat expansion [16] = experiment: Binding affinity to SORCS2 r(CUG)7 RNA repeat in DM1 patient-derived myotubes at 1 uM measured after 48 hrs by RT-qPCR analysis; settings: Homo sapiens, Myotube; summary of the method: as §3
r(CUG) repeat expansion [17] = experiment: Binding affinity to r(CUG)exp RNA repeat in DM1-patient derived myotubes assessed as reduction in number of r(CUG)exp-MBNL1 foci at 1 uM measured after 48 hrs by RNA fluorescence in situ hybridization assay; parameters: scale not given: the % may be the effect or the level left; settings: Homo sapiens, Myotube
Summary of the method: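 Nuclear foci counted in DM1 myotubes by confocal imaging: MBNL1 by immunofluorescence, r(CUG)exp by RNA FISH. Foci per nucleus from 40 nuclei per replicate, n = 3; Student's t-test.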

r(CUG) repeat expansion [18] = experiment: Binding affinity to [5'-32P]-r(CUG)10 RNA (unknown origin) assessed as induction of RNA cleavage at 5 uM measured after 24 hrs by gel electrophoresis method relative to control; format: nucleic-acid assay
Summary of the method: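 5′-radiolabeled r(CUG)10 incubated with agent; cleavage fragments resolved by gel electrophoresis; n = 3, one-way ANOVA.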

Myotube [19] = experiment: Effect on DMPK transcription in DM1-patient derived myotubes at 0.04 to 1 uM measured after 48 hrs by RT-qPCR analysis; format: functional; settings: Homo sapiens, dose 0.04-1 µM; summary of the method: as §3
r(CUG) repeat expansion [20] = experiment: Binding affinity to 5'-biotinylated r(CUG)12 RNA repeat (unknown origin) assessed as disruption of r(CUG)12-His-tagged MBNL1 complex formation preincubated for 15 mins followed by MBNL1 addition and measured after 15 mins by TR-FRET assay; format: nucleic-acid assay
r(CUG) repeat expansion [21] = experiment: Binding affinity to r(CUG)exp RNA repeat in DM1-patient derived myotubes assessed as improvement in MBNL1 exon 5 splicing defect at 0.2 uM measured after 48 hrs by RT-qPCR analysis relative to control; settings: Homo sapiens, Myotube; summary of the method: as §1
r(CUG) repeat expansion [22] = experiment: Binding affinity to r(CUG)exp RNA repeat in DM1-patient derived myotubes assessed as improvement in MBNL1 exon 5 splicing defect measured after 48 hrs by RT-qPCR analysis; format: tissue-based; settings: Homo sapiens, Myotube, dose 0.04-1 µM

Activity (r(CUG) repeat expansion [1]): inactive | Drug uptake [4]: Active
Structure (SMILES): CNCCCCN(CC(=O)N(CCCNC(=O)CCCOc1cccc(-c2nc3ccc(-c4nc5cc(N6CCN(C)CC6)ccc5[nH]4)cc3[nH]2)c1)CC(N)=O)C(=O)CN(Cc1ccc(OC)cc1)C(=O)CN(CCCCNC)C(=O)CN(C(=O)CCCOc1cccc(-c2nc3ccc(-c4nc5cc(N6CCN(C)CC6)ccc5[nH]4)cc3[nH]2)c1)C1CCCCC1
Activity [2]: Non-Toxic | Activity [3]: Toxic

Activity (r(CUG) repeat expansion [6]): inactive | Activity (r(CUG) repeat expansion [9]): inactive | Activity (r(CUG) repeat expansion [10]): inactive | Activity (r(CUG) repeat expansion [11]): 30% | EC50 (r(CUG) repeat expansion [13]): 120 nM | Activity (Nucleic Acid): inactive | Activity (r(CUG) repeat expansion [14]): inactive | Activity (r(CUG) repeat expansion [15]): inactive | Activity (r(CUG) repeat expansion [16]): inactive | Activity (r(CUG) repeat expansion [17]): 30% | Activity (r(CUG) repeat expansion [18]): > 70%
Structure (SMILES): CNCCCCN(CC(=O)N(CCN)CC(=O)N(CCCNC(=O)CCCOc1cccc(-c2nc3ccc(-c4nc5cc(N6CCN(C)CC6)ccc5[nH]4)cc3[nH]2)c1)CC(=O)NCCCCCC(=O)NCCCCNCCCNC(=O)c1csc(-c2csc(CCNC(=O)[C@@H](NC(=O)[C@@H](C)[C@H](O)[C@@H](C)NC(=O)[C@@H](NC(=O)c3nc([C@H](CC(N)=O)NC[C@H](N)C(N)=O)nc(N)c3C)[C@@H](O[C@@H]3O[C@@H](CO)[C@@H](O)[C@H](O)[C@@H]3O[C@@H]3O[C@H](CO)[C@@H](O)[C@H](OC(N)=O)[C@@H]3O)c3cnc[nH]3)[C@@H](C)O)n2)n1)C(=O)CN(C)C(=O)CN(CCCn1ccnc1)C(=O)CCCOc1cccc(-c2nc3ccc(-c4nc5cc(N6CCN(C)CC6)ccc5[nH]4)cc3[nH]2)c1
Activity (Myotube [5]): inactive | Activity (Myotube [7]): inactive | Activity (Myotube [8]): inactive | Activity [12]: 35%

Drug uptake [4]: Active
Structure (SMILES): CNCCCCN(CC(=O)N(CCC(=O)N1CCCC1)CC(=O)N(CCCNC(=O)CCCOc1cccc(-c2nc3ccc(-c4nc5cc(N6CCN(C)CC6)ccc5[nH]4)cc3[nH]2)c1)CC(N)=O)C(=O)CN(CCO)C(=O)CN(CCC(=O)N1CCCC1)C(=O)CCCOc1cccc(-c2nc3ccc(-c4nc5cc(N6CCN(C)CC6)ccc5[nH]4)cc3[nH]2)c1
Activity [3]: Non-Toxic

Activity (r(CUG) repeat expansion [1]): Active | Drug uptake [4]: Active
Structure (SMILES): CNCCCCN(CC(=O)N(CCCCNC)CC(=O)N(CCN)CC(=O)N(CCCNC(=O)CCCOc1cccc(-c2nc3ccc(-c4nc5cc(N6CCN(C)CC6)ccc5[nH]4)cc3[nH]2)c1)CC(N)=O)C(=O)CN(C)C(=O)CCCOc1cccc(-c2nc3ccc(-c4nc5cc(N6CCN(C)CC6)ccc5[nH]4)cc3[nH]2)c1
Activity [2]: Non-Toxic | Activity [3]: Toxic

Activity (r(CUG) repeat expansion [1]): Active | IC50 (r(CUG) repeat expansion [20]): 2800 nM | EC50 (r(CUG) repeat expansion [13]): 106 nM | Activity (Nucleic Acid): inactive | Activity (r(CUG) repeat expansion [17]): 20% | Activity (r(CUG) repeat expansion [21]): 7% | Drug uptake [4]: Active | Activity (r(CUG) repeat expansion [22]): Dose-dependent effect
Structure (SMILES): CNCCCCN(CC(=O)N(CCN)CC(=O)N(CCCNC(=O)CCCOc1cccc(-c2nc3ccc(-c4nc5cc(N6CCN(C)CC6)ccc5[nH]4)cc3[nH]2)c1)CC(N)=O)C(=O)CN(C)C(=O)CN(CCCn1ccnc1)C(=O)CCCOc1cccc(-c2nc3ccc(-c4nc5cc(N6CCN(C)CC6)ccc5[nH]4)cc3[nH]2)c1
Activity (Myotube [5]): inactive | Activity (Myotube [19]): inactive | Activity [2]: Non-Toxic | Activity (Myotube [8]): inactive | Activity [3]: Toxic

Drug uptake [4]: Active
Structure (SMILES): CNCCCCN(CC(=O)N(CCCNC(=O)CCCOc1cccc(-c2nc3ccc(-c4nc5cc(N6CCN(C)CC6)ccc5[nH]4)cc3[nH]2)c1)CC(N)=O)C(=O)CN(CCCCNC)C(=O)CN(CCO)C(=O)CN(Cc1cccnc1)C(=O)CCCOc1cccc(-c2nc3ccc(-c4nc5cc(N6CCN(C)CC6)ccc5[nH]4)cc3[nH]2)c1
Activity [3]: Non-Toxic

Drug uptake [4]: Active
Structure (SMILES): CCCN(CC(=O)N(CCCCNC)CC(=O)N(C)CC(=O)N(CCCNC(=O)CCCOc1cccc(-c2nc3ccc(-c4nc5cc(N6CCN(C)CC6)ccc5[nH]4)cc3[nH]2)c1)CC(N)=O)C(=O)CN(CCO)C(=O)CCCOc1cccc(-c2nc3ccc(-c4nc5cc(N6CCN(C)CC6)ccc5[nH]4)cc3[nH]2)c1
Activity [3]: Non-Toxic
